From the RNAGym collection of RNA variant scans (doi:10.1126/science.aae0568)
Variants at the floor of the assay were thinned out.

B1: tRNA (parent)
chain: GUUCCGUUGGCGUAAUGGUAACGCGUCUCCCUCCUAAGGAGAAGACUGCGGGUUCGAGUCCCGUACGGAACG

Variants of: B1
Test: yeast fitness relative to wild type (ratio to wild type); higher = fitter; tRNA-Arg(CCU), competitive growth, 37 C, YPD
Summary of the method: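 Changes in genotype frequencies gave Darwinian fitness relative to wild type. Frequencies were read by 100-nucleotide paired-end sequencing of gene amplicons before and after pooled Saccharomyces cerevisiae strains, carrying tRNA-Arg(CCU) gene variants at the native locus, were competed in YPD at 37°C for 24 hours in six replicates. A genotype was kept only with ≥ 100 starting reads, and estimates < 0.5 were set to 0.5.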

Variant	yeast fitness
GUUCCGUUGGCGUAAUGGUAACGCGUCUCGCUCCUAAGGAGAAGAGUGCGGGUUCGAGUCUCGUACGGAACG [C30G C46G C61U]	≤ 0.5
GUUCCGUUGGCGUAAUGGUAACGCGUCUCGCUCCUACAGUGAAGGCUGCGGGUUCGAGUCCCGUACGGAACG [C30G A37C G38A A40U A45G]	≤ 0.5
GUUCCGUUGGCGUAAUGGUAACGCGUCUCGGUGCUACGGAGAAGACUGCGGGUUCGAGUCCCGUACCGAACG [C30G C31G C33G A37C G67C]	≤ 0.5
GUUCCGUUGGCGUAAUGGUAACGCGUCUCGCUCCUACGGAGAAGACUGCGGGUUCGAGUCCCGUACGAAACG [C30G A37C G68A]	≤ 0.5
GUUCCGUUGGCGUAAUGGUAACGCGUCUCGGUCCUAAGGAGAGGACUGCGGGUUCGGGUCCCGUACGGAACG [C30G C31G A43G A57G]	≤ 0.5
GUUCCGUUGGCGUAAUGGUAACGCGUCUCGCUCCUAAGGAGAAGCCUGCGGGUUCGAGUCACGUACCGAACG [C30G A45C C61A G67C]	≤ 0.5
GUUCCGUUGGCGUAAUGGUAACGCGUCUCGAUCCUAAGGAGAAGACUGCGGGUUCGAGUCCCGUACGGAACG [C30G C31A]	0.62
GUUCCGUUGGCGUAAUGGUAACGCGUCUCGGUCCUAAGGAGAAGACUGCGGGUUCGAGUCCCGUACGGAACG [C30G C31G]	0.687
GUUCCGUUGGCGUAAUGGUAACGCGUCUCGCUCUUAAGGAGAAGACUGCGGGUUCGGGUUCCGUACGCAACG [C30G C34U A57G C60U G68C]	≤ 0.5
GUUCCGUUGGCGUAAUGGUAACGCGUCUCGUUCCUAAGGAGAAGACUGCGGGUUCGGGACCCGUACGGAACG [C30G C31U A57G U59A]	≤ 0.5
GUUCCGUUGGCGUAAUGGUAACGCGUCUCGCUCCUAAGGCGAAGACUGCGGGUUAGACUCCCGUUCGGAUCG [C30G A40C C55A G58C A65U A70U]	0.769
GUUCCGUUGGCGUAAUGGUAACGCGUCUCGCUCCUAAGGAGAGGACUGCGGGUUCGAGUCCCGUACGGAACG [C30G A43G]	0.589
GUUCCGUUGGCGUAAUGGUAACGCGUCUCGGAUCUAAGGAGAAGACUGCGGGUUCGAGUCCCGUUCGGAACG [C30G C31G U32A C33U A65U]	≤ 0.5
GUUCCGUUGGCGUAAUGGUAACGCGUCUCGGUGCUACGGAGAAGACUGCGGGUUCGAGUCCCGUACGGAACG [C30G C31G C33G A37C]	≤ 0.5
GUUCCGUUGGCGUAAUGGUAACGCGUCUCGCUCCUAAGGAGAAGAGUGCGGGCUCGGGUCCCGUACGGUACG [C30G C46G U53C A57G A69U]	≤ 0.5
GUUCCGUUGGCGUAAUGGUAACGCGUCUCGCUCCUAAGGAGAAGCCUGCGGGUUCGAGUCCCGUACGGAACG [C30G A45C]	0.669
GUUCCGUUGGCGUAAUGGUAACGCGUCUCGGUCCUAAGGAGAAGACUGCGGGUUCGAGUCCCGUUGGGAACG [C30G C31G A65U C66G]	≤ 0.5
GUUCCGUUGGCGUAAUGGUAACGCGUCUCGCUCCUAAGGAGUAGACUGCGGGUUCGACUCCCGUACGGAACG [C30G A42U G58C]	≤ 0.5
GUUCCGUUGGCGUAAUGGUAACGCGUCUCGCUCCUAAGGAGUAGACUGCGGGUUCGAGUCACGUACGGAACG [C30G A42U C61A]	0.639

Variant	yeast fitness
GUUCCGUUGGCGUAAUGGUAACGCGUCUCGCUACUAAGGAGAAGACUGCGGGUUCCAGUCCCGUGCGGAACG [C30G C33A G56C A65G]	≤ 0.5
GUUCCGUUGGCGUAAUGGUAACGCGUCUCGCUGCUAAGGAGAAGACUGCGGGUUCGAGUGCCGUACGGAUCG [C30G C33G C60G A70U]	≤ 0.5
GUUCCGUUGGCGUAAUGGUAACGCGUCUCGCUGCUAAGGAGAAGACUGCGGGUUCGAGUGCCGUACGGAGCG [C30G C33G C60G A70G]	0.544
GUUCCGUUGGCGUAAUGGUAACGCGUCUCGCUGCUAAGGAGAAGACUGGGGGUUCGAGUCGCGUACGGAACG [C30G C33G C49G C61G]	0.538
GUUCCGUUGGCGUAAUGGUAACGCGUCUCGCUCCUAAGGAGAAGAGUGCGGGUUCGAGUCCCGUACGGUACG [C30G C46G A69U]	0.586
GUUCCGUUGGCGUAAUGGUAACGCGUCUCGUUCCUAAGGAGAAGAUUGCGGGUUCGAGUCCCGUACGGAACG [C30G C31U C46U]	0.609
GUUCCGUUGGCGUAAUGGUAACGCGUCUCGCUCCUAAGGAGGAGACUGCGGGUUCGAGUCCCGGACGGAACG [C30G A42G U64G]	≤ 0.5
GUUCCGUUGGCGUAAUGGUAACGCGUCUCGUUCCUAAGGAGAAGACUGCGGGUUCGAGACCCGUACGGAACG [C30G C31U U59A]	0.563
GUUCCGUUGGCGUAAUGGUAACGCGUCUCGCUCCUAAGGCGAAGACUGCGGGUUGGAGUCCCGUACGGAACG [C30G A40C C55G]	0.624
GUUCCGUUGGCGUAAUGGUAACGCGUCUCGCUCGUAAGGCGAAGACUGCGGGUUCGAGUCCCGUAAGGCACG [C30G C34G A40C C66A A69C]	0.527
GUUCCGUUGGCGUAAUGGUAACGCGUCUCGCUCCUAAGGGGAAGGCUGCGGCUUCGCGUUCCGUACGGACCG [C30G A40G A45G G52C A57C C60U A70C]	≤ 0.5
GUUCCGUUGGCGUAAUGGUAACGCGUCUCGCUCCUAAGGGGAAGACUGCGGCUUCGCGUUCCGUACGGACCG [C30G A40G G52C A57C C60U A70C]	≤ 0.5
GUUCCGUUGGCGUAAUGGUAACGCGUCUCGCUCCUAAGGAGAGGACUGGGGGUUCGAGUCCCGUACGGAACG [C30G A43G C49G]	0.544
GUUCCGUUGGCGUAAUGGUAACGCGUCUCGCUCCUAAGGAGAAGACUGCGGGUUCGAGUCCCGUACGGACCG [C30G A70C]	0.719
GUUCCGUUGGCGUAAUGGUAACGCGUCUCGCUCCUAAGGAGAAGACUGCGGGUUCGAGUCCCGUACGGAGCG [C30G A70G]	0.722
GUUCCGUUGGCGUAAUGGUAACGCGUCUCGCUUCUAAGGAGAAGACUGCGGGUUCCAGUCCCGUACGGAACG [C30G C33U G56C]	≤ 0.5
GUUCCGUUGGCGUAAUGGUAACGCGUCUCGCUCCUAUAGAGAAGACUGCGGGUUCGCGUCCCGUCCGGAACG [C30G A37U G38A A57C A65C]	≤ 0.5
GUUCCGUUGGCGUAAUGGUAACGCGUCUCGCUCAUAAGGAGAAGACUGGAGGUUCGAGUCCCGAACGCAACG [C30G C34A C49G G50A U64A G68C]	≤ 0.5
